Assay results taken from ChEMBL document CHEMBL1146037, “Design and discovery of a novel dipeptidyl-peptidase IV (CD26)-based prodrug approach” (J Med Chem, 2006).
Activity calls are given as the source filed them. The rule behind the calls is not given here.

Tested on: MT4
Assay: Antiviral activity against HIV2 assessed as inhibition of HIV2-induced cytopathicity in MT4 cells
Format: functional, cell-based
Settings: not given
Summary of the method: (§1)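 CEM and MT-4 cell cultures infected with HIV-1 or HIV-2, with compounds diluted into culture medium from DMSO stocks. Antiviral activity is read at day 4 post-infection and reported as EC50.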

Question: Which Activity does the source give for `Cc1cn(C2OC(CO[Si](C)(C)C(C)(C)C)C3(OS(=O)(=O)C=C3N)C2O[Si](C)(C)C(C)(C)C)c(=O)n(CCCNC(=O)[C@@H]2C[C@@H](OCc3ccccc3)CN2C(=O)[C@@H](N)C(C)C)c1=O` (some centres undefined) here?
Answer: inactive

Question: For `Cc1cn(C2OC(CO[Si](C)(C)C(C)(C)C)C3(OS(=O)(=O)C=C3N)C2O[Si](C)(C)C(C)(C)C)c(=O)n(CCCNC(=O)[C@@H]2[C@@H](O)[C@@H](O)CN2C(=O)[C@@H](N)C(C)C)c1=O` (some centres undefined), which Activity is on record?
Answer: inactive

Target: T1, Dipeptidyl peptidase 4 (Homo sapiens, UniProt P27487)
T1 sequence (P27487 whole entry): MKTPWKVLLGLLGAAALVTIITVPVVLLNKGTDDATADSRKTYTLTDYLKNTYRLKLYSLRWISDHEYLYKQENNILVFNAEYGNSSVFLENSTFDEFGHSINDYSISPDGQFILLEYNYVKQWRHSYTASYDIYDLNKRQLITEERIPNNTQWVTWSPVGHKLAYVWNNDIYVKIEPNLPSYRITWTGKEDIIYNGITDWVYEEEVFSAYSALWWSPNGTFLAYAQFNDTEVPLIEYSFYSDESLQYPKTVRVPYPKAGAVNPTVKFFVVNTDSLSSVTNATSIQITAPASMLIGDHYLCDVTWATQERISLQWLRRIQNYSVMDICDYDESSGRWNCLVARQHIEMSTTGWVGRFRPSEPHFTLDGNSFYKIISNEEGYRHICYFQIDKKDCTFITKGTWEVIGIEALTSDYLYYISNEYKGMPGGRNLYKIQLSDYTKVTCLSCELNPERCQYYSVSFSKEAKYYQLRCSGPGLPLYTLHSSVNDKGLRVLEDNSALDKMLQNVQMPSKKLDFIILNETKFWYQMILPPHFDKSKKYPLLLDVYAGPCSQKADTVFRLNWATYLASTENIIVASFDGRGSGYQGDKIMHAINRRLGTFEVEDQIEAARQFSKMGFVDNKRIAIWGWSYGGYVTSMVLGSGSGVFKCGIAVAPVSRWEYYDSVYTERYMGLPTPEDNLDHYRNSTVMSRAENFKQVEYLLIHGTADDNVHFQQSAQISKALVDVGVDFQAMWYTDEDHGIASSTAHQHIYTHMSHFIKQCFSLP
Assay: Conversion of prodrug to parent drug NAP-TSAO-T catalyzed by CD26 after 24 hrs
Format: ADME
Parameters: concentration or dose not given beside the values
Settings: not given

Question: `Cc1cn(C2OC(CO[Si](C)(C)C(C)(C)C)C3(OS(=O)(=O)C=C3N)C2O[Si](C)(C)C(C)(C)C)c(=O)n(CCCNC(=O)[C@@H]2C[C@@H](OCc3ccccc3)CN2C(=O)[C@@H](N)C(C)C)c1=O` (some centres undefined) was tested. Which Activity did it give?
Answer: 0%

Question: Which Activity does the source give for `Cc1cn(C2OC(CO[Si](C)(C)C(C)(C)C)C3(OS(=O)(=O)C=C3N)C2O[Si](C)(C)C(C)(C)C)c(=O)n(CCCNC(=O)[C@@H]2[C@@H](O)[C@@H](O)CN2C(=O)[C@@H](N)C(C)C)c1=O` (some centres undefined) here?
Answer: 0%

Tested on: MT4
Assay: Antiviral activity against HIV1 assessed as inhibition of HIV1-induced cytopathicity in MT4 cells
Format: functional, cell-based
Settings: Homo sapiens
Summary of the method: as §1

Question: For `Cc1cn(C2OC(CO[Si](C)(C)C(C)(C)C)C3(OS(=O)(=O)C=C3N)C2O[Si](C)(C)C(C)(C)C)c(=O)n(CCCNC(=O)[C@@H]2C[C@@H](OCc3ccccc3)CN2C(=O)[C@@H](N)C(C)C)c1=O` (some centres undefined), which EC50 is on record?
Answer: 0.27 µM

Question: `Cc1cn(C2OC(CO[Si](C)(C)C(C)(C)C)C3(OS(=O)(=O)C=C3N)C2O[Si](C)(C)C(C)(C)C)c(=O)n(CCCNC(=O)[C@@H]2[C@@H](O)[C@@H](O)CN2C(=O)[C@@H](N)C(C)C)c1=O` (some centres undefined) was tested. Which EC50 did it give?
Answer: 0.77 µM

Target: T1, Dipeptidyl peptidase 4
Assay: Conversion of prodrug to parent drug NAP-TSAO-T catalyzed by CD26 after 1 hr
Format: ADME
Parameters: concentration or dose not given beside the values
Settings: not given

Question: `Cc1cn(C2OC(CO[Si](C)(C)C(C)(C)C)C3(OS(=O)(=O)C=C3N)C2O[Si](C)(C)C(C)(C)C)c(=O)n(CCCNC(=O)[C@@H]2[C@@H](O)[C@@H](O)CN2C(=O)[C@@H](N)C(C)C)c1=O` (some centres undefined) was tested. Which Activity did it give?
Answer: 0%

Target: T1, Dipeptidyl peptidase 4
Assay: Conversion of prodrug to parent drug NAP-TSAO-T catalyzed by CD26 after 4 hrs
Format: ADME
Parameters: concentration or dose not given beside the values
Settings: not given

Question: For `Cc1cn(C2OC(CO[Si](C)(C)C(C)(C)C)C3(OS(=O)(=O)C=C3N)C2O[Si](C)(C)C(C)(C)C)c(=O)n(CCCNC(=O)[C@@H]2C[C@@H](OCc3ccccc3)CN2C(=O)[C@@H](N)C(C)C)c1=O` (some centres undefined), which Activity is on record?
Answer: 0%

Question: With `Cc1cn(C2OC(CO[Si](C)(C)C(C)(C)C)C3(OS(=O)(=O)C=C3N)C2O[Si](C)(C)C(C)(C)C)c(=O)n(CCCNC(=O)[C@@H]2[C@@H](O)[C@@H](O)CN2C(=O)[C@@H](N)C(C)C)c1=O` (some centres undefined) as the molecule, how does the Activity read?
Answer: 0%

Tested on: CCRF-CEM
Assay: Antiproliferative activity against human CEM cell line
Format: functional
Settings: not given
Summary of the method: (§2)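 Cytostatic assay: compounds made up as DMSO stocks and diluted in culture medium. CC50 is the concentration that inhibits MT-4 or CEM cell proliferation by 50%.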

Question: With `Cc1cn(C2OC(CO[Si](C)(C)C(C)(C)C)C3(OS(=O)(=O)C=C3N)C2O[Si](C)(C)C(C)(C)C)c(=O)n(CCCNC(=O)[C@@H]2C[C@@H](OCc3ccccc3)CN2C(=O)[C@@H](N)C(C)C)c1=O` (some centres undefined) as the molecule, how does the CC50 read?
Answer: 2.1 µM

Question: For `Cc1cn(C2OC(CO[Si](C)(C)C(C)(C)C)C3(OS(=O)(=O)C=C3N)C2O[Si](C)(C)C(C)(C)C)c(=O)n(CCCNC(=O)[C@@H]2[C@@H](O)[C@@H](O)CN2C(=O)[C@@H](N)C(C)C)c1=O` (some centres undefined), which CC50 is on record?
Answer: 51 µM

Tested on: CCRF-CEM
Assay: Antiviral activity against HIV1 assessed as inhibition of HIV1-induced cytopathicity in CEM cells
Format: functional, cell-based
Settings: Homo sapiens
Summary of the method: as §1

Question: With `Cc1cn(C2OC(CO[Si](C)(C)C(C)(C)C)C3(OS(=O)(=O)C=C3N)C2O[Si](C)(C)C(C)(C)C)c(=O)n(CCCNC(=O)[C@@H]2C[C@@H](OCc3ccccc3)CN2C(=O)[C@@H](N)C(C)C)c1=O` (some centres undefined) as the molecule, how does the EC50 read?
Answer: 0.09 µM

Question: Which EC50 does the source give for `Cc1cn(C2OC(CO[Si](C)(C)C(C)(C)C)C3(OS(=O)(=O)C=C3N)C2O[Si](C)(C)C(C)(C)C)c(=O)n(CCCNC(=O)[C@@H]2[C@@H](O)[C@@H](O)CN2C(=O)[C@@H](N)C(C)C)c1=O` (some centres undefined) here?
Answer: 0.35 µM

Target: Human immunodeficiency virus type 1 reverse transcriptase (Human immunodeficiency virus 1, UniProt Q72547)
Assay: Inhibition of recombinant HIV1 reverse transcriptase
Settings: not given

Question: Which IC50 does the source give for `Cc1cn(C2OC(CO[Si](C)(C)C(C)(C)C)C3(OS(=O)(=O)C=C3N)C2O[Si](C)(C)C(C)(C)C)c(=O)n(CCCNC(=O)[C@@H]2C[C@@H](OCc3ccccc3)CN2C(=O)[C@@H](N)C(C)C)c1=O` (some centres undefined) here?
Answer: 28 µM

Question: With `Cc1cn(C2OC(CO[Si](C)(C)C(C)(C)C)C3(OS(=O)(=O)C=C3N)C2O[Si](C)(C)C(C)(C)C)c(=O)n(CCCNC(=O)[C@@H]2[C@@H](O)[C@@H](O)CN2C(=O)[C@@H](N)C(C)C)c1=O` (some centres undefined) as the molecule, how does the IC50 read?
Answer: 4.8 µM

Tested on: MT4
Assay: Antiproliferative activity against human MT4 cell line
Format: functional
Settings: not given
Summary of the method: as §2

Question: How did the CC50 turn out when `Cc1cn(C2OC(CO[Si](C)(C)C(C)(C)C)C3(OS(=O)(=O)C=C3N)C2O[Si](C)(C)C(C)(C)C)c(=O)n(CCCNC(=O)[C@@H]2C[C@@H](OCc3ccccc3)CN2C(=O)[C@@H](N)C(C)C)c1=O` (some centres undefined) was run?
Answer: 2 µM

Question: With `Cc1cn(C2OC(CO[Si](C)(C)C(C)(C)C)C3(OS(=O)(=O)C=C3N)C2O[Si](C)(C)C(C)(C)C)c(=O)n(CCCNC(=O)[C@@H]2[C@@H](O)[C@@H](O)CN2C(=O)[C@@H](N)C(C)C)c1=O` (some centres undefined) as the molecule, how does the CC50 read?
Answer: 46 µM

Tested on: CCRF-CEM
Assay: Antiviral activity against HIV2 assessed as inhibition of HIV2-induced cytopathicity in CEM cells
Format: functional, cell-based
Settings: not given
Summary of the method: as §1

Question: For `Cc1cn(C2OC(CO[Si](C)(C)C(C)(C)C)C3(OS(=O)(=O)C=C3N)C2O[Si](C)(C)C(C)(C)C)c(=O)n(CCCNC(=O)[C@@H]2C[C@@H](OCc3ccccc3)CN2C(=O)[C@@H](N)C(C)C)c1=O` (some centres undefined), which Activity is on record?
Answer: inactive

Question: For `Cc1cn(C2OC(CO[Si](C)(C)C(C)(C)C)C3(OS(=O)(=O)C=C3N)C2O[Si](C)(C)C(C)(C)C)c(=O)n(CCCNC(=O)[C@@H]2[C@@H](O)[C@@H](O)CN2C(=O)[C@@H](N)C(C)C)c1=O` (some centres undefined), which Activity is on record?
Answer: inactive
